{
  "source": "ChEMBL document CHEMBL4334446",
  "about": "“Evaluating the effects of fluorine on biological properties and metabolic stability of some antitubulin 3-substituted 7-phenyl-pyrroloquinolinones” (Eur J Med Chem, 2019)",
  "test_system": "B16-BL6",
  "test": "Antitumour activity against mouse B16-BL6 cells allografted in C57BL/6 mouse assessed as reduction in tumor mass at 30 mg/kg, ip administrated every other day relative to control",
  "type": "functional",
  "in_short": "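Six-week-old male C57BL/6 mice received BL6-B16 murine melanoma cells subcutaneously in the dorsolateral flank, suspended in PBS. Once tumors reached about 100 mm³, the mice were randomised and dosed intraperitoneally every other day, with the drug dissolved in DMSO; controls received DMSO vehicle. Tumors were measured in two dimensions, V=(D x d²)/2, and weighed at the end. Five mice per group; mean ± SEM.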",
  "data": [
    {"smiles": "COc1ccc(/C=C\\c2cc(OC)c(OC)c(OC)c2)cc1OP(=O)(O)O", "note": "[FOSBRETABULIN DISODIUM]", "values": [
      {"measurement": "inhibition in vivo at 30 mg/kg", "result": 31.3, "unit": "%"}
    ]}
  ]
}
